Measurements pooled from the literature.
Protocols differ between the studies behind these lines.
CDK14: Cyclin-dependent kinase 14 (CDK14, Homo sapiens, UniProt O94921)
CDK14 with cyclin Y: Cyclin-dependent kinase 14, with cyclin Y (CDK14, Homo sapiens, UniProt O94921)

| SMILES | target | observed | action | method | concentration | quantity | result |
| --- | --- | --- | --- | --- | --- | --- | --- |
| O=[N+]([O-])c1cccc2[nH]c(CNc3nc(N4CCOCC4)nc4c3ncn4-c3ccsc3)nc12 | CDK14 | binding | – | competition with immobilised ligand | 10 µM | binding vs control | 40% |
| CC1CCCN1c1nccc(-c2cnn3ncccc23)n1 (stereo not drawn) | CDK14 | binding | – | – | 1 µM | remaining binding | 100% |
| CN1CC(Oc2cnc(C#N)cc2-c2ccn3nc(NC(=O)C4CC4)cc3c2)C1 | CDK14 with cyclin Y | enzyme activity | inhibitor | – | 1 µM | inhibition | -11% |
| Cn1nc(C(F)(F)F)cc1-c1cnc(N2CCc3cc(S(=O)(=O)Nc4c(F)cc(Cl)cc4F)cc(N4CCCC4=O)c32)nc1 | CDK14 | cell-free assay | – | competition with immobilised ligand | 1 µM | remaining binding | 100% |
| Nc1ncnc2occ(-c3ccc(NC(=O)Nc4cc(C(F)(F)F)ccc4F)cc3)c12 | CDK14 | cell-free assay | inhibitor | – | 20 µM | remaining signal | 0.1% |
| CCC(=N\O)/C(C)=C/c1ccc(F)cc1 | CDK14 | cell-free assay | – | competition with immobilised ligand | 1 µM | remaining binding | 91% |
| COc1cc(Cl)c(C(=O)N[C@@H](CN[C@H]2CC[C@@H](N)CC2)Cc2ccc(C#N)cc2)cc1-c1ccc(CN[C@H](C)c2ccc(C)cc2)o1 | CDK14 with cyclin Y | enzyme activity | inhibitor | – | 1 µM | remaining activity | 99% |
| Cc1ccc(C(=O)Nc2ccc(CN3CCN(C)CC3)c(C(F)(F)F)c2)cc1C#Cc1cnc2cccnn12 | CDK14 | enzyme activity | inhibitor | – | 23.5 nM | remaining activity | 68% |
| Cc1sc(C(=O)NC2COC2)cc1-n1cc(NC(=O)Nc2c(F)cccc2Cl)cn1 | CDK14 | enzyme activity | inhibitor | – | 10 µM | remaining activity | 100% |
| Cc1ccc(C(=O)NCc2ccsc2)cc1C#Cc1cn(C(C)C)c2ncnc(N)c12 | CDK14 with cyclin Y | enzyme activity | inhibitor | – | 1 µM | activity vs control | 92% |
| Fc1cccc(-n2cnc3c(NCc4nc5c(F)c(F)ccc5[nH]4)nc(N4CCOCC4)nc32)c1 | CDK14 | binding | – | competition with immobilised ligand | 10 µM | binding vs control | 55% |
| O=C(Nc1cnn(-c2csc(C(=O)NC3COC3)c2)c1)Nc1ccccc1Cl | CDK14 | enzyme activity | inhibitor | – | 5 µM | remaining activity | 107% |
